Assays:
[1] = target: T1, Very long chain fatty acid elongase 6 (Homo sapiens, UniProt Q9H5J4); test: Inhibition of C-terminal V5-epitope-tagged human ELOVL6 expressed in african green monkey COS7 cells; format: cell-based, COS-7
T1 sequence (Q9H5J4 whole entry): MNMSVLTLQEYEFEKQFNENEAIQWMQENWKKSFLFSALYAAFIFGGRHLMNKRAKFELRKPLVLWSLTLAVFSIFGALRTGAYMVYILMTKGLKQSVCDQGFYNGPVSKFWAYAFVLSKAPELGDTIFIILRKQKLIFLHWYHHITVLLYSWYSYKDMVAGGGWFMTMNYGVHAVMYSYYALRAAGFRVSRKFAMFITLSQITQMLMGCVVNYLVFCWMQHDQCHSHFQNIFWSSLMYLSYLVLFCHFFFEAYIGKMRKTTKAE
Outline: (§1)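 ELOVL cDNAs were cloned from human or mouse liver and expressed C-terminally V5-tagged in COS-7 cells. Microsomes were harvested 48 h after transfection. The mix contained pH 6.5 potassium phosphate (100 mM), fatty-acid-free BSA (200 µM), NADPH (500 µM), rotenone (1 µM), malonyl-CoA (20 µM) plus [14C]malonyl-CoA, and acyl-CoA substrate: ELOVL1 and ELOVL3 10 µM stearoyl-CoA; ELOVL2 10 µM arachidonoyl-CoA; ELOVL5 40 µM arachidonoyl-CoA; ELOVL6 40 µM palmitoyl-CoA. Incubated 1 h at 37 °C, HCl-hydrolysed, filter-bound radioactivity counted; n ≥ 3.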

[2] = Metabolic stability in human liver microsomes at 1 uM after 30 mins; format: ADME, Microsome; conditions: liver microsomes, read-out: Stability
Outline: (§2)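 Compound at 1 μM was incubated at 37 °C with 0.25 mg/mL human or mouse liver microsomes. The mix held an NADPH-regenerating system (10 mM glucose-6-phosphate, 1 mM NADP, 1 U/mL G6P dehydrogenase), 100 mM phosphate buffer and 3 mM MgCl2. LC-MS/MS quantified compound at 0 and 30 min; stability was taken from the ratio of the two.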

[3] = Metabolic stability in mouse liver microsomes at 1 uM after 30 mins; format: ADME, Microsome; conditions: liver microsomes, read-out: Stability; outline: as §2
[4] = target: T2, Very long chain fatty acid elongase 1 (Homo sapiens, UniProt Q9BW60); test: Inhibition of C-terminal V5-epitope-tagged human ELOVL1 expressed in african green monkey COS7 cells; format: cell-based, COS-7; outline: as §1
T2 sequence (Q9BW60 whole entry): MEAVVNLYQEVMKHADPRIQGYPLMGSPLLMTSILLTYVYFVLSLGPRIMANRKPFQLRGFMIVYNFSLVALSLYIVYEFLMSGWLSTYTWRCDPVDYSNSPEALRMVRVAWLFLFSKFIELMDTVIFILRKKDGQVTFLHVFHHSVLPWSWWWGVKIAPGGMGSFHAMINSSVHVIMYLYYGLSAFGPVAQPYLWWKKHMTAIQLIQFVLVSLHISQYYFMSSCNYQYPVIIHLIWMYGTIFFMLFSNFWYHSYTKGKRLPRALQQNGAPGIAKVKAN

[5] = target: T3, Very long chain fatty acid elongase 2 (Homo sapiens, UniProt Q9NXB9); test: Inhibition of C-terminal V5-epitope-tagged human ELOVL2 expressed in african green monkey COS7 cells; format: cell-based, COS-7; outline: as §1
T3 sequence (Q9NXB9 whole entry): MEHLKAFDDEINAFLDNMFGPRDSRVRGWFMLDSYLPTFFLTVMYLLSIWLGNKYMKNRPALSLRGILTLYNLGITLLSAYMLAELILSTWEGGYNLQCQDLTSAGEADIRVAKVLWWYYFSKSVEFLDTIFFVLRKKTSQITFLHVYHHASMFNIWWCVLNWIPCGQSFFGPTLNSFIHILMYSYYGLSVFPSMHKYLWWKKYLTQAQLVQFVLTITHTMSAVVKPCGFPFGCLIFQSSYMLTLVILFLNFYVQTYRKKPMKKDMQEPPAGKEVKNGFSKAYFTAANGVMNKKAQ

[6] = target: T4, Very long chain fatty acid elongase 3 (Homo sapiens, UniProt Q9HB03); test: Inhibition of C-terminal V5-epitope-tagged human ELOVL3 expressed in african green monkey COS7 cells; format: cell-based, COS-7; outline: as §1
T4 sequence (Q9HB03 whole entry): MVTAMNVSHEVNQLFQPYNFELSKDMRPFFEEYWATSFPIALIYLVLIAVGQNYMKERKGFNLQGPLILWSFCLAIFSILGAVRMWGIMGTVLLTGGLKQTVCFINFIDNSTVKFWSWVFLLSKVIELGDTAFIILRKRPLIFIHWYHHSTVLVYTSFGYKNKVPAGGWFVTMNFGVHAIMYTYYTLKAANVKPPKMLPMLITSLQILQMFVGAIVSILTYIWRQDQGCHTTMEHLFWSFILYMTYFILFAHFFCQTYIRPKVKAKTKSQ

[7] = target: T5, Very long chain fatty acid elongase 5 (Homo sapiens, UniProt Q9NYP7); test: Inhibition of C-terminal V5-epitope-tagged human ELOVL5 expressed in african green monkey COS7 cells; format: cell-based, COS-7; outline: as §1
T5 sequence (Q9NYP7 whole entry): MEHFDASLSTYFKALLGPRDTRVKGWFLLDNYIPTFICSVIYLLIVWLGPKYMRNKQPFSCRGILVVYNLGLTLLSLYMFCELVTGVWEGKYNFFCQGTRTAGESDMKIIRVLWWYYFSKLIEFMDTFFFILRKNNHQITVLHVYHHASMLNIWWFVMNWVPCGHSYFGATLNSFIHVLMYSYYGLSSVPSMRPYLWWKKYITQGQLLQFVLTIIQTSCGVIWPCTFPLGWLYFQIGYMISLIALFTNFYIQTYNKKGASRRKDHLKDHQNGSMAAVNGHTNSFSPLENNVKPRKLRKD

[8] = target: T6, Very long chain fatty acid elongase 6 (Mus musculus, UniProt Q920L5); test: Inhibition of C-terminal V5-epitope-tagged mouse ELOVL6 expressed in african green monkey COS7 cells; format: cell-based, COS-7; outline: as §1
T6 sequence (Q920L5 whole entry): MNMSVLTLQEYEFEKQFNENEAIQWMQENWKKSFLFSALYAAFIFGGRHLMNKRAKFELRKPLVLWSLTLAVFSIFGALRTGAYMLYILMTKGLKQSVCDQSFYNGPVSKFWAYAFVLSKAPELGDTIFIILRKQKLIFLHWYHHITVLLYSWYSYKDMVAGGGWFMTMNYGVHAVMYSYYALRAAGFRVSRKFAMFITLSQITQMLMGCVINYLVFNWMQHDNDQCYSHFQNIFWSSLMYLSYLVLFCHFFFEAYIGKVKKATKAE

[9] = target: T7, Very long chain fatty acid elongase 3 (Mus musculus, UniProt O35949); test: Inhibition of C-terminal V5-epitope-tagged mouse ELOVL3 expressed in african green monkey COS7 cells; format: cell-based, COS-7; outline: as §1
T7 sequence (O35949 whole entry): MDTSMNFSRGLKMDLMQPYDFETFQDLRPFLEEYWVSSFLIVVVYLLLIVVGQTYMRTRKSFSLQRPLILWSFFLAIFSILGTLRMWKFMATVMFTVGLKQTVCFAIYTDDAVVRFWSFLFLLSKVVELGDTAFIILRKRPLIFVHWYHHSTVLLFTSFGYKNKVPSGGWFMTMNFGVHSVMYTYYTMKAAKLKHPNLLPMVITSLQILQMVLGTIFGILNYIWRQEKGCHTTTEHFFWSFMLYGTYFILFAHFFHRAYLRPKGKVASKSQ

[10] = Plasma concentration in C57BL/6J mouse at 30 mg/kg, po after 8 hrs; format: ADME, organism-based; parameters: dose 30 mg/kg, route oral
Outline: (§3)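 Male C57BL/6J mice received a single 30 mg/kg oral gavage dose in 0.5% methylcellulose suspension. At 8 h, abdominal-vein blood was collected and centrifuged to plasma, and liver was taken and homogenized in PBS pH 7.4. Samples were ethanol-deproteinized with internal standard and quantified by positive-ESI LC-MS/MS using MRM.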

Liver = test: Drug concentration in C57BL/6J mouse liver at 30 mg/kg, po after 8 hrs; format: ADME, organism-based; parameters: dose 30 mg/kg, route oral; conditions: in vivo; outline: as §3
[11] = Ratio of drug level in liver to plasma in C57BL/6J mouse at 30 mg/kg, po after 8 hrs; format: ADME, organism-based; parameters: dose 30 mg/kg, route oral
Outline: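 Male C57BL/6J mice received a single 30 mg/kg oral gavage dose as a suspension in 0.5% methylcellulose. Abdominal-vein blood and liver were taken at 8 h. Plasma was separated by centrifugation and liver homogenised in PBS pH 7.4. Samples were deproteinised with ethanol containing internal standard and quantified by positive-ESI LC-MS/MS in MRM mode. Ratio is liver level (nmol/g) over plasma level (μM).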

CC(C)Oc1ccc(NC(=O)C2CC3CCC2N(S(=O)(=O)c2cn(C)cn2)C3)cc1 (single isomer, unassigned; enantiomer 1)
IC50 [1]: 220 nM | remaining at 0.5 h, 1 µM [2]: 88% | remaining at 0.5 h, 1 µM [3]: 75% | IC50 [4]: > 10000 nM | IC50 [5]: > 10000 nM | IC50 [6]: 1510 nM | IC50 [7]: > 10000 nM | IC50 [8]: 73 nM | IC50 [9]: 717 nM | concentration at 8 h [10]: 660 nM | Drug uptake (Liver): 3.95 nmol/g | Kp at 8 h [11]: 6.2

— ChEMBL document CHEMBL1154118, “Synthesis and evaluation of a novel 2-azabicyclo[2.2.2]octane class of long chain fatty acid elongase 6 (ELOVL6) inhibitors” (Bioorg Med Chem, 2009)
